# From ChEMBL document CHEMBL1125306, “5,10-Methylenetetrahydro-5-deazafolic acid and analogues: synthesis and biological activities” (J Med Chem, 1992)
# Assays:
# Dihydrofolate reductase [1] = target: T1, Dihydrofolate reductase (Homo sapiens, UniProt P00374); experiment: Compound was evaluated for the inhibition of recombinant human Dihydrofolate reductase (DHFR); no inhibition
# T1 sequence (P00374 whole entry): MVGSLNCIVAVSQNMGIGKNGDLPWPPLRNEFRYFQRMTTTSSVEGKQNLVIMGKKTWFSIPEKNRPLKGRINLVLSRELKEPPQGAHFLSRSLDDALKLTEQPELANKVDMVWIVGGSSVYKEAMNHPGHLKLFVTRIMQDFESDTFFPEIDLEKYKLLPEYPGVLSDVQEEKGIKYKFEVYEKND
# Thymidylate synthase [2] = target: T2, Thymidylate synthase (Lactobacillus casei, UniProt P00469); experiment: Compound was evaluated for the inhibition of Lactobacillus casei thymidylate synthase; set-up: species or system Lacticaseibacillus casei
# T2 sequence (P00469 whole entry): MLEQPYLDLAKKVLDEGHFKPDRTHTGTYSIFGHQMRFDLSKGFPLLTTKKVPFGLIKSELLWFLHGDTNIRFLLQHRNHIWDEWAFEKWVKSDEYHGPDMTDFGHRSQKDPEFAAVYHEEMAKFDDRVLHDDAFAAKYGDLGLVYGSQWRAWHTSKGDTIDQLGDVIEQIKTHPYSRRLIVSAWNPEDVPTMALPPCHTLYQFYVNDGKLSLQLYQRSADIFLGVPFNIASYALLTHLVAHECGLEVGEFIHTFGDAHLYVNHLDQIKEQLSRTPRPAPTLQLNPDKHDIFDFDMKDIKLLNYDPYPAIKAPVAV
# Manca [3] = experiment: Compound was evaluated for the inhibition of Manca human lymphoma cell growth; assay type: functional, cell-based
# Method in brief: (§1)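 Manca human lymphoma cells grown in RPMI medium with 10% fetal calf serum. Growth was estimated by tetrazolium reduction.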
# [4] = target: GAR formyltransferase (Lactobacillus casei); experiment: Compound was evaluated for the inhibition of Glycinamide ribonucleotide formyl transferase (GAR) with formyl (6R) tetrahydrofolate as substrate
# Dihydrofolate reductase [5] = target: T1, Dihydrofolate reductase; experiment: Compound was evaluated for the inhibition of recombinant human Dihydrofolate reductase (DHFR)
# Thymidylate synthase [6] = target: Thymidylate synthase (Homo sapiens, UniProt P04818); experiment: Compound was evaluated for the inhibition of recombinant human thymidylate synthase
# [7] = target: T3, Dihydrofolate reductase (Homo sapiens) (UniProt P00374); experiment: Percent inhibition against human DHFR; settings: concentration not given here
# T3 sequence (whole entry): T1 sequence (P00374 whole entry)
# Manca [8] = experiment: Compound was evaluated for the inhibition of Manca human lymphoma cell growth; no inhibition; assay type: functional, cell-based; method in brief: as §1
# Dihydrofolate reductase [9] = target: Dihydrofolate reductase (Lactobacillus casei, UniProt P00381); experiment: Compound was evaluated for the inhibition of Lactobacillus casei DHFR; set-up: species or system Lacticaseibacillus casei
# Dihydrofolate reductase (Lactobacillus casei, UniProt P00381), sequence (P00381 whole entry): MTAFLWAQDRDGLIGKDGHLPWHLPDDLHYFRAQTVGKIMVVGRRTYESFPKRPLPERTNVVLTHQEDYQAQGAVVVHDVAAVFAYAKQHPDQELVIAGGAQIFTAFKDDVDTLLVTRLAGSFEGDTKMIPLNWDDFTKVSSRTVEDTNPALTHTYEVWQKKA
# Thymidylate synthase (Homo sapiens, UniProt P04818), sequence (P04818 whole entry): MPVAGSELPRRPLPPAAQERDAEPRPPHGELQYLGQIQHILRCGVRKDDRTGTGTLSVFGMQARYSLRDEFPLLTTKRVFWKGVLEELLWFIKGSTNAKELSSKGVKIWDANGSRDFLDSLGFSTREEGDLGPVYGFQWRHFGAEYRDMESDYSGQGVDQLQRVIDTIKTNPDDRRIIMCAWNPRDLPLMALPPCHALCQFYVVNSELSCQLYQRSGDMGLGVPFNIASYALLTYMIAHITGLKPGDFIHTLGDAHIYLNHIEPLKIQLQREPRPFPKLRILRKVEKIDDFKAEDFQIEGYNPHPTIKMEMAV
IC50 (Dihydrofolate reductase [1]),IC50 (Thymidylate synthase [2]),IC50 [4],IC50 (Dihydrofolate reductase [5]),IC50 (Thymidylate synthase [6]),inhibition [7],IC50 (Dihydrofolate reductase [9]),Compound,IC50 (Manca [3]),IC50 (Manca [8])
> 95 µM,95 µM,> 95 µM,–,–,–,–,Cc1c2cnc3nc(N)nc(O)c3c2c(C)n1C,> 10 µM,–
–,–,–,> 40 µM,> 40 µM,34%,5 µM,Nc1nc(O)c2c(n1)NCC1CN(c3ccc(C(=O)NC(CCC(=O)O)C(=O)O)cc3)CC21 (stereo not drawn),–,> 20 µM
–,> 100 µM,–,> 80 µM,–,23%,–,Nc1nc(O)c2c(ncc3cn(-c4ccc(C(=O)NC(CCC(=O)O)C(=O)O)cc4)cc32)n1 (stereo not drawn),42 µM,–
